Series [1] can be described thus: Induction of NO release in PBS at pH 7.4 by Griess assay. It counts as physicochemical. The conditions noted are these: buffer. In short, it runs like this:
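Compound at 2 mM in 0.1 M phosphate buffer pH 7.4, no L-cysteine, incubated 1.5 h at 37 °C without air, then 10 min air at 25 °C. Nitrite measured by Griess reagent (sulfanilamide/N-naphthylethylenediamine), absorbance at 540 nm against a 0–100 µM sodium nitrite curve; expressed as % of 1 mol NO/mol theoretical release, n = 3.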
For orientation: Griess reagent forms a coloured azo dye with nitrite.

The nature of series [2]: Induction of NO release in phosphate buffer containing L-cysteine at pH 7.4 by Griess assay. It is filed as physicochemical. An outline of the steps: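 Compound at 0.2 mM in 0.1 M phosphate buffer pH 7.4 mixed 1:1 with fresh 3.6 mM L-cysteine in the same buffer; incubated 1.5 h at 37 °C without air, then exposed to air 10 min at 25 °C. Griess reagent added, absorbance at 540 nm after 10 min; nitrite from sodium nitrite standard curve (0–100 µM); % of 1 mol NO/mol theoretical, n = 3.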

Series [3] concerns Bel-7402. Description: Cytotoxicity against human Bel7402 after 72 hrs by MTT assay. It counts as functional, cell-based. To be noted: Bel-7402, 72 h. An outline of the steps: (§1)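 Cells seeded at 1×10^3 per well in medium, preincubated 24 h at 37 °C in 5% CO2, then test drug added in medium to quadruplicate wells for 72 h. MTT ([…] in complete medium) added for 4 h; formazan dissolved in DMSO buffered with glycine-NaCl (pH 10.5); absorbance at 570 nm. IC50 taken as concentration giving 50% loss of viability; means of three experiments.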
Background: Formazan colour is commonly taken as a measure of viable cells.

A further series has as its system MCF7. Description: Cytotoxicity against human MCF7 after 72 hrs by MTT assay. It counts as functional, cell-based. The conditions noted are these: MCF7, 72 h. In short, it runs like this:
as §1

Series [4] concerns Bel-7402. Put plainly: Cytotoxicity against human Bel7402 cells at 1.4 umol/L after 72 hrs by MTT assay. It is filed as functional, cell-based. An outline of the steps:
(§2)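 BEL-7402 (liver cancer) and L-02 (liver normal) cells seeded at 1×10^3 per well, preincubated 24 h at 37 °C, 5% CO2, exposed to 1.4 μmol/L compound in quadruplicate wells for 72 h. Viability by MTT (4 h), formazan dissolved in glycine-NaCl-buffered DMSO, read at 570 nm. One-way ANOVA with LSD multiple comparisons, P < 0.05.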

Series [5] relates to Bel-7402. Put plainly: Induction of NO release in human Bel7402 cells assessed as decrease in absorbance at 100 umol/L after 30 mins by spectrophotometry. It is filed as functional, cell-based. An outline of the steps: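 BEL-7402 cells grown in 24-well plates at 37 °C, 5% CO2 to at least 70% confluency; medium replaced with medium containing 100 µmol/L compound. After 0 and 30 min at 37 °C, the drug-containing medium was removed and its absorbance measured by UV–vis spectrophotometry.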

A short description of series [6]: Cytotoxicity against human L02 cells at 1.4 umol/L after 72 hrs by MTT assay. The conditions noted are these: l02, 72 h, 1.4 µM. It counts as cell-based. An outline of the steps: as §2

Calls of active or inactive are those of the source. No cut-off for these calls is given here.

As usually defined, the IC50 is the midpoint of a concentration-inhibition curve. A high value points to weaker potency in that assay.

In the case of `O=[N+]([O-])OCCOc1ccc(-c2c3nc(c(-c4ccccc4)c4ccc([nH]4)c(-c4ccccc4)c4nc(c(-c5ccccc5)c5ccc2[nH]5)C=C4)C=C3)cc1`, the Activity is reported as 0.43% in series [1] and 5.67% in series [2]. In addition, the IC50 with Bel-7402 [3] stood at 0.8 µM; in the series with MCF7 it was 8.7 µM. Besides, the result with Bel-7402 [4] and in the series with Bel-7402 [5] was Active.
`C1=Cc2nc1c(-c1ccccc1)c1nc(c(-c3ccccc3)c3ccc([nH]3)c(-c3ccccc3)c3ccc([nH]3)c2-c2ccccc2)C=C1` [TETRAPHENYLPORPHYRIN]: the IC50 with Bel-7402 [3] came to 350 µM; with MCF7, 245 µM.
As for `O=[N+]([O-])OCCCOc1ccc(-c2c3nc(c(-c4ccccc4)c4ccc([nH]4)c(-c4ccccc4)c4nc(c(-c5ccccc5)c5ccc2[nH]5)C=C4)C=C3)cc1`, the Activity worked out at 0.47% in series [1] and 3.95% in series [2]. For the same compound, the IC50 was 3 µM in the series with Bel-7402 [3] and 30 µM with MCF7. In addition, the result with Bel-7402 [4] was Active.
Regarding `O=c1[nH]cc(F)c(=O)[nH]1` [FLUOROURACIL], the IC50 was determined as 4.3 µM in the series with Bel-7402 [3] and 4.7 µM in the series on MCF7.
`O=Cc1ccc(OCCCO[N+](=O)[O-])cc1`: the Activity entry in series [6] is listed as “Toxic”.
Still for that read-out and setting: then `O=Cc1ccc(OCCO[N+](=O)[O-])cc1`, with “Toxic”.
Take `Cc1ccc(-c2c3nc(c(-c4ccc(C)cc4)c4ccc([nH]4)c(-c4ccc(OCCCO[N+](=O)[O-])cc4)c4nc(c(-c5ccc(C)cc5)c5ccc2[nH]5)C=C4)C=C3)cc1`: the Activity in series [1] was 1.1%; in series [2], 6.25%. The IC50 was found to be 1.4 µM with Bel-7402 [3] and 46 µM in the series with MCF7. Moreover, the outcome in the series with Bel-7402 [4] was Active.
Consider `Cc1ccc(-c2c3nc(c(-c4ccc(C)cc4)c4ccc([nH]4)c(-c4ccc(OCCO[N+](=O)[O-])cc4)c4nc(c(-c5ccc(C)cc5)c5ccc2[nH]5)C=C4)C=C3)cc1`, for which the Activity in series [1] worked out at 0.55%; in series [2], 3.12%. The figures for the IC50 in the series with Bel-7402 [3] and in the series with MCF7 were 1.8 µM and 55 µM, respectively. Further, the outcome in the series on Bel-7402 [4] was Active.

Values taken from ChEMBL document CHEMBL1153315, “Porphyrins containing nitric oxide donors: Synthesis and cancer cell-oriented NO release” (Bioorg Med Chem Lett, 2009).
